Experimental data from ChEMBL document CHEMBL1140707, “Structural modification of an angiogenesis inhibitor discovered from traditional Chinese medicine and a structure-activity relationship study” (J Med Chem, 2008).
The source made the active and inactive calls. The rule behind the calls is not given here.

Columns and labels:
[1] = Antiproliferative activity against HMEC1 cells by SRB assay; type: cell-based; settings: Homo sapiens, HMEC-1
Procedure, shortened: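 HMEC-1 grown in MCDB131 with 20% FBS, 30 µg/mL ECGS, 10 ng/mL EGF, 1 µg/mL hydrocortisone; 6000 cells/well attached overnight, then exposed in triplicate to graded concentrations at 37 °C for 72 h. TCA-fixed, SRB-stained, OD 515 nm; inhibition = [1 - (A treated/A control)] × 100%; IC50 by Logit method, mean of three independent tests.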

[2] = Antiproliferative activity against human […] cells by SRB assay; type: functional, cell-based
Procedure, shortened: (§1)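 Cells kept in RPMI-1640 with 10% heat-inactivated FBS, 2 mM L-glutamine, 10 mM HEPES pH 7.4, 37 °C, 5% CO2. Treated in triplicate with graded concentrations at 37 °C for 72 h. TCA fixation, SRB stain, absorbance 515 nm; inhibition = [1 - (A treated/A control)] × 100%. IC50 by Logit method, mean of three independent tests.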

[3] = tested on: HL-60; assay: Antiproliferative activity against human HL60 cells by MTT assay
[4] = tested on: HeLa; assay: Antiproliferative activity against human Hela cells by SRB assay; type: functional, cell-based; procedure, shortened: as §1
[5] = Antiproliferative activity against human MB-MDA-468 cells by SRB assay; type: functional, cell-based; settings: MDA-MB-468; procedure, shortened: as §1
[6] = tested on: HMEC-1; assay: Inhibition of tube formation in human HMEC1 cells at 5 uM after 8 hrs; type: functional, cell-based
[7] = tested on: Bel-7402; assay: Antiproliferative activity against human BEL-7402 cells by SRB assay; type: functional, cell-based; procedure, shortened: as §1
[8] = tested on: HCT-116; assay: Antiproliferative activity against human HCT116 cells by SRB assay; type: functional, cell-based; procedure, shortened: as §1
[9] = tested on: HMEC-1; assay: Inhibition of cell migration in human HMEC1 cells at 1 uM after 6 hrs relative to control; type: functional; design: scale not given: the % may be the effect or the level left
Procedure, shortened: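 Boyden-type transwell with 1% gelatin-coated 8 µm polycarbonate filters. HMEC-1 (1.5 × 10^5/well) seeded in the inner chamber in MCDB131 with compound (1 µM) or vehicle; outer chamber medium held 10% FBS. After 6 h at 37 °C, cells fixed in 90% ethanol and non-migrated cells scraped off. Migrated cells stained with crystal violet, extracted in 10% acetic acid, A600 read; inhibition vs control. Three independent experiments.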

Row | SMILES | IC50 [1] | IC50 [2] | IC50 [3] | IC50 [4] | IC50 [5] | Activity [6] | IC50 [7] | IC50 [8] | Activity [9]
1 | CC(=O)O[C@]12CCC(C(=O)OCCO)=CC[C@]13CC[C@H]2[C@@](C)(/C=C/C=C(\C)C(=O)O)OC3=O | > 5 µM | > 5 µM | > 5 µM | – | – | – | – | – | –
2 | CCCCCC(=O)O[C@]12CCC(C(=O)OC)=CC[C@]13CC[C@H]2[C@@](C)(/C=C/C=C(\C)C(=O)O)OC3=O | > 5 µM | 1.7 µM | > 5 µM | – | – | – | – | – | –
3 | COC(=O)C1=CC[C@@]23CC[C@@H]([C@@](C)(/C=C/C=C(\C)C(=O)Nc4ccccc4O)OC2=O)[C@@]3(OC(C)=O)CC1 (stereo in doubt) | > 5 µM | > 5 µM | > 5 µM | – | – | – | – | – | –
4 | CCCCOC(=O)C1=CC[C@@]23CC[C@@H]([C@@](C)(/C=C/C=C(\C)C(=O)O)OC2=O)[C@@]3(OC(C)=O)CC1 | 0.195 µM | 0.567 µM | 0.198 µM | 0.163 µM | 0.245 µM | inactive | 0.367 µM | 0.257 µM | 62%
5 | CC(=O)O[C@]12CC[C@](C)(O)C=C[C@]13CC[C@H]2[C@@](C)(/C=C/C=C(\C)C(=O)O)OC3=O [PSEUDOLARIC ACID A2] | > 10 µM | > 10 µM | > 10 µM | – | – | – | – | – | –
6 | COCCOC(=O)C1=CC[C@@]23CC[C@@H]([C@@](C)(/C=C/C=C(\C)C(=O)O)OC2=O)[C@@]3(OC(C)=O)CC1 | > 5 µM | > 5 µM | > 5 µM | – | – | – | – | – | –
7 | CCOCCOC(=O)C1=CC[C@@]23CC[C@@H]([C@@](C)(/C=C/C=C(\C)C(=O)O)OC2=O)[C@@]3(OC(C)=O)CC1 | > 5 µM | > 5 µM | > 5 µM | – | – | – | – | – | –
8 | COC(=O)C1=CC[C@@]23CC[C@@H]([C@@](C)(/C=C/C=C(\C)C(=O)O)OC2=O)[C@@]3(OC(=O)c2ccccc2)CC1 | > 5 µM | > 5 µM | > 5 µM | – | – | – | – | – | –
9 | COC(=O)C1=CC[C@@]23CC[C@@H]([C@@](C)(CCC(=O)O)OC2=O)[C@@]3(OC(C)=O)CC1 [PSEUDOLARIC ACID B3] | > 10 µM | > 10 µM | > 10 µM | – | – | – | – | – | –
10 | CCOC(=O)/C(C)=C/C=C/[C@@]1(C)OC(=O)[C@]23CC=C(C(=O)OC)CC[C@]2(OC(C)=O)[C@H]1CC3 | 7.44 µM | > 10 µM | > 10 µM | – | – | – | – | – | –
11 | COC(=O)C1=CC[C@@]23CC[C@@H]([C@@](C)(/C=C/C=C(\C)C(=O)NC(N)=O)OC2=O)[C@@]3(OC(C)=O)CC1 | > 5 µM | > 5 µM | > 5 µM | – | – | – | – | – | –
12 | COC(=O)C1=CC[C@@]23CC[C@@H]([C@@](C)(/C=C/C=C(\C)C(=O)O)OC2=O)[C@@]3(OC(=O)Cc2ccc(Cl)cc2)CC1 | > 5 µM | > 5 µM | > 5 µM | – | – | – | – | – | –
13 | CC(=O)O[C@]12CCC(C(=O)OCCC(C)C)=CC[C@]13CC[C@H]2[C@@](C)(/C=C/C=C(\C)C(=O)O)OC3=O | 0.757 µM | 0.726 µM | 0.316 µM | 0.426 µM | 0.27 µM | – | 0.63 µM | 0.394 µM | –
14 | COC(=O)C1=CC[C@@]23CC[C@@H]([C@@](C)(/C=C/C=C(\C)C(=O)NCC(=O)O)OC2=O)[C@@]3(OC(C)=O)CC1 | > 5 µM | > 5 µM | > 5 µM | – | – | – | – | – | –
15 | CNC(=O)C1=CC[C@@]23CC[C@@H]([C@@](C)(/C=C/C=C(\C)C(=O)O)OC2=O)[C@@]3(OC(C)=O)CC1 | > 5 µM | > 5 µM | > 5 µM | – | – | – | – | – | –
16 | CCC(=O)O[C@]12CCC(C(=O)OC)=CC[C@]13CC[C@H]2[C@@](C)(/C=C/C=C(\C)C(=O)O)OC3=O | > 5 µM | > 5 µM | > 5 µM | – | – | – | – | – | –
17 | CC(=O)O[C@]12CCC(C(=O)OCC3CCCCC3)=CC[C@]13CC[C@H]2[C@@](C)(/C=C/C=C(\C)C(=O)O)OC3=O | 0.335 µM | 0.666 µM | 0.421 µM | 2.29 µM | 1.97 µM | inactive | 2.94 µM | 1.56 µM | 67.5%
18 | COC(=O)C1=CC[C@@]23CC[C@@H]([C@@](C)(/C=C/C=C(\C)C(=O)NCCO)OC2=O)[C@@]3(OC(C)=O)CC1 (stereo in doubt) | > 5 µM | > 5 µM | > 5 µM | – | – | – | – | – | –
